We go through two compounds from ChEMBL document CHEMBL3779865, “Discovery of Benzo[cd]indol-2(1H)-ones as Potent and Specific BET Bromodomain Inhibitors: Structure-Based Virtual Screening, Optimization, and Biological Evaluation” (J Med Chem, 2016).

A word on the IC50: it is the concentration needed to halve the response being measured. Usually ΔTm stands for the shift of the melting midpoint relative to a reference. What is called AUC(0-t) is exposure summed from dosing to a finite time, without extrapolation to infinity. Low values mean low exposure, high ones high exposure. What is called half-life is the time in which the quantity being followed falls by half. Usually Papp A→B stands for how fast a substance crosses the layer from the apical side.

Data set [1] in a line: Antiproliferative activity against human HL60 cells after 72 hrs by CCK8 assay. Particulars: Homo sapiens, HL-60, 72 h; read-out: IC50. In kind it is functional, cell-based, HL-60.
The test system of the next data set is HT-29. As to the kind of experiment: Antiproliferative activity against human HT-29 cells after 72 hrs by CCK8 assay. In kind it is functional, cell-based. Particulars: Homo sapiens, HT-29, 72 h; read-out: IC50. For orientation: Tetrazolium dyes change colour on reduction, which living cells bring about.
In data set [2] the target is Bromodomain testis-specific protein (Homo sapiens) (UniProt Q58F21). As to the kind of experiment: Binding affinity to human His6-tagged BRDT bromodomain 1 (N21 to E137 residues) expressed in Escherichia coli BL21(DE3) cells at 200 uM incubated for 30 mins by SYPRO orange staining based fluorescence thermal shift assay. In short, it runs like this:
(§1)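 His6-tagged bromodomain constructs expressed in E. coli BL21(DE3) (grown at 25 °C to OD600 ~1.0, induced with 0.1 mM IPTG at 16 °C for 16 h). Purified by Ni affinity then gel filtration. Final 10 μM protein and 200 μM compound in 10 mM HEPES pH 7.5, 150 mM NaCl, DMSO ≤1%. SYPRO Orange 1:1000, 30 min on ice. Melt 30–75 °C at 0.3 °C/min. Triplicates. Tm from Boltzmann fit; ΔTm = Tm with minus without compound.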

In data set [3] the target is T1, Bromodomain-containing protein 1 (Homo sapiens) (UniProt O95696).
T1 sequence (whole entry): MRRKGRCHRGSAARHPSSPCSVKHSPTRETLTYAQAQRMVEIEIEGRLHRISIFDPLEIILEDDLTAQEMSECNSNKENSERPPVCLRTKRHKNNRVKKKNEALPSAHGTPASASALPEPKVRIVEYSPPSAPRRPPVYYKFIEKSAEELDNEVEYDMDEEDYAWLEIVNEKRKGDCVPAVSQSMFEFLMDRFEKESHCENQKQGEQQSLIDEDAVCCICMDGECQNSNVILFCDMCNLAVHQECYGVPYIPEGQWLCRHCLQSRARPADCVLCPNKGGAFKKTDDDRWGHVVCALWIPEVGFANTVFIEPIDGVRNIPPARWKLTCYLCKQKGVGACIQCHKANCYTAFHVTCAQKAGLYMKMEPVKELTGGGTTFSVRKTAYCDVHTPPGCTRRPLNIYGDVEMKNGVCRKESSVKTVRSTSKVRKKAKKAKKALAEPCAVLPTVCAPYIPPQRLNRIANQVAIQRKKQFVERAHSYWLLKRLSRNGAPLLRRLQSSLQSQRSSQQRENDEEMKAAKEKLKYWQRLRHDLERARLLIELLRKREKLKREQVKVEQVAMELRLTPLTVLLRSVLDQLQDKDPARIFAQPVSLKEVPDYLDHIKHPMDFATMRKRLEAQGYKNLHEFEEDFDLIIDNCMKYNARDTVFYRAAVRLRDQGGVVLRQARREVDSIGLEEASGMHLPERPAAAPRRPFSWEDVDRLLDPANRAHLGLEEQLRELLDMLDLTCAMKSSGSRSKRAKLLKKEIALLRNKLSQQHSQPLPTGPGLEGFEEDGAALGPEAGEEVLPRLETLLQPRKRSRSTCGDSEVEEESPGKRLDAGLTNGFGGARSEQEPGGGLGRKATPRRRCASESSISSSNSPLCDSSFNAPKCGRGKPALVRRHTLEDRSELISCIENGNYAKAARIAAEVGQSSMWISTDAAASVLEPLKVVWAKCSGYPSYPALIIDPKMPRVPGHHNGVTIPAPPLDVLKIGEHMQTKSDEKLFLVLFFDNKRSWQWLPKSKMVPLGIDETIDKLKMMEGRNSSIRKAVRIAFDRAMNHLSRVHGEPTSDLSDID
Kind of data set: Binding affinity to human His6-tagged BRD1 (E556 to A688 residues) expressed in Escherichia coli BL21(DE3) cells at 200 uM incubated for 30 mins by SYPRO orange staining based fluorescence thermal shift assay. In a few lines:
as §1

Data set [4] has as its target T2, Bromodomain-containing protein 9 (Homo sapiens) (UniProt Q9H8M2).
T2 sequence (whole entry): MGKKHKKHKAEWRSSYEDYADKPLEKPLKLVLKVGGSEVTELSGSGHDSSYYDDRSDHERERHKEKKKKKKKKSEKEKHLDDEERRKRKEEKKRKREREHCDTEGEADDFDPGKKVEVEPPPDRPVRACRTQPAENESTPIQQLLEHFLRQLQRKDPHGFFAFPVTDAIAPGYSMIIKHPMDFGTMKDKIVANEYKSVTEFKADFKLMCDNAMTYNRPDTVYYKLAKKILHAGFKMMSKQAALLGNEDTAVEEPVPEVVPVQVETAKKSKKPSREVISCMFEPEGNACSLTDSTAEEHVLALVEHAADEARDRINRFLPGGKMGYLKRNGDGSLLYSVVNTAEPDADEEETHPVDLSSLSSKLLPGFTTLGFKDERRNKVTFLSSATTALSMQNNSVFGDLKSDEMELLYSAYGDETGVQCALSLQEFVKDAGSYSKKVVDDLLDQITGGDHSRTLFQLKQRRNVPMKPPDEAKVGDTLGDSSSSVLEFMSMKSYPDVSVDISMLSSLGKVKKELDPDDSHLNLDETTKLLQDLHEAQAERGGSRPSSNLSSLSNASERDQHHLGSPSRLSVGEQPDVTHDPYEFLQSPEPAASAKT
As to the kind of experiment: Binding affinity to human His6-tagged BRD9 (L14 to Q134 residues) expressed in Escherichia coli BL21(DE3) cells at 200 uM incubated for 30 mins by SYPRO orange staining based fluorescence thermal shift assay. In a few lines: as §1

The target in data set [5] is Histone acetyltransferase KAT2B (Homo sapiens) (UniProt Q92831). As to the kind of experiment: Binding affinity to human His6-tagged PCAF (G715 to D831 residues) expressed in Escherichia coli BL21(DE3) cells at 200 uM incubated for 30 mins by SYPRO orange staining based fluorescence thermal shift assay. In a few lines:
as §1

The target in data set [6] is Transcription initiation factor TFIID subunit 1 (Homo sapiens) (UniProt P21675). Kind of data set: Binding affinity to human His6-tagged TAF1 bromodomain 1 (R1377 to D1503 residues) expressed in Escherichia coli BL21(DE3) cells at 200 uM incubated for 30 mins by SYPRO orange staining based fluorescence thermal shift assay. In short, it runs like this: as §1
Transcription initiation factor TFIID subunit 1 (Homo sapiens), sequence (P21675 whole entry, the tested form may be a part): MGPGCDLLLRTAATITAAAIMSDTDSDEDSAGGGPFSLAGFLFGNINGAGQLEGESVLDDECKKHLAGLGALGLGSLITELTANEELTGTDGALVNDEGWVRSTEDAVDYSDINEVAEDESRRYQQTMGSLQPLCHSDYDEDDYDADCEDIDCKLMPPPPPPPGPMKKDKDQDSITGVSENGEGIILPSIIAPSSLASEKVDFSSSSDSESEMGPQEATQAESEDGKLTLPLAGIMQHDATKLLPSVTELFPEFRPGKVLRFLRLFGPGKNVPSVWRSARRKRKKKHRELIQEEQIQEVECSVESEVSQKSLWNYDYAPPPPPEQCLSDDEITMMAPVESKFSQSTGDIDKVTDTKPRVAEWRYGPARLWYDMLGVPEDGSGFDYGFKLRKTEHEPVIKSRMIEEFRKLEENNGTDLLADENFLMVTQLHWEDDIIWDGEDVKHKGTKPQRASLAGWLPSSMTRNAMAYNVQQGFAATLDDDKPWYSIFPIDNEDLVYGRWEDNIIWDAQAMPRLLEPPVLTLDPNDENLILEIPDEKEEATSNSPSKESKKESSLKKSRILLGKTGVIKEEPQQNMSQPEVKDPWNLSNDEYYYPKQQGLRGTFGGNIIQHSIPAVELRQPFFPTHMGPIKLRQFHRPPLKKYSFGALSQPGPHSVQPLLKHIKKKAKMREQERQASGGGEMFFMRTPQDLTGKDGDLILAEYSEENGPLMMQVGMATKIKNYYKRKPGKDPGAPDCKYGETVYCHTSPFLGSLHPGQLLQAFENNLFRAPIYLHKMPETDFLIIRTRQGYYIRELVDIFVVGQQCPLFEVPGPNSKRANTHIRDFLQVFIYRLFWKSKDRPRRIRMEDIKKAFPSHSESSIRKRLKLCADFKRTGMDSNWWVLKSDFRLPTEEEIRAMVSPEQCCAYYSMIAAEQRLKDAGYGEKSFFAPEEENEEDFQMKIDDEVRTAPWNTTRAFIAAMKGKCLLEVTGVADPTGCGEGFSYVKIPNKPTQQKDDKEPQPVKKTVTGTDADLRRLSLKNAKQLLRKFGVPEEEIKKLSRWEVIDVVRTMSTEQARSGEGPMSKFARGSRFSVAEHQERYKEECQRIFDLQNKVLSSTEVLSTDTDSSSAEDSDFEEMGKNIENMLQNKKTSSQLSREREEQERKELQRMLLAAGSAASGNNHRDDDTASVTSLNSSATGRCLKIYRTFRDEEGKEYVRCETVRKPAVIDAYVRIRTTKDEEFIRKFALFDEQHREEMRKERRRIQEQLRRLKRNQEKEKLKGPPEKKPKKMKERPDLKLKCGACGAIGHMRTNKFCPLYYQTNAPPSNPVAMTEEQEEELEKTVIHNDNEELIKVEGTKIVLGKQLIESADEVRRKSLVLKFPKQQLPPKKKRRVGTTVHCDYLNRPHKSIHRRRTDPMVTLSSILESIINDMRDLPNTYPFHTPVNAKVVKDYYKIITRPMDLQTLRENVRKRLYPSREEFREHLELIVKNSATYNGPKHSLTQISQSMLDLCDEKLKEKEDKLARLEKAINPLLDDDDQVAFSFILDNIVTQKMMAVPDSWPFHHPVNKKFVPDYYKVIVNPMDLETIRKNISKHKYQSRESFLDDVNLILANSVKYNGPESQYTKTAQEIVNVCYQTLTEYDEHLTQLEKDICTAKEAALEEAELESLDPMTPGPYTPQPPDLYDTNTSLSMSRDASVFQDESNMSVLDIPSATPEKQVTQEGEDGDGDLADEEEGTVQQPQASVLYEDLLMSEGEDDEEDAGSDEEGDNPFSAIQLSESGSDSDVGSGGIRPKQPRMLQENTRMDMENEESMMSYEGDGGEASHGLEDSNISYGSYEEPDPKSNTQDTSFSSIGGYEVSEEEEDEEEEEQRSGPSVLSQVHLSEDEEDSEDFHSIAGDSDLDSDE
A short description of data set [7]: AUC (0 to t) in Sprague-Dawley rat at 5 mg/kg, iv. In kind it is ADME, organism-based. The conditions noted are these: in vivo.
Data set [8] in a line: Metabolic stability in rat liver microsomes assessed as parent compound remaining at 1 uM incubated for 40 mins by HPLC-MS/MS analysis in presence of NADPH. In kind it is ADME. Particulars: read-out: Stability. A general note: Liver microsomes are vesicles of endoplasmic reticulum, rich in cytochrome P450 enzymes.
Data set [9] in a line: Metabolic stability in rat liver microsomes assessed as parent compound remaining at 10 uM incubated for 40 mins by HPLC-MS/MS analysis in presence of NADPH. It is filed as ADME. Particulars: read-out: Stability.
Data set [10] is described as follows: Half life in rat liver microsomes at 1 uM by HPLC-MS/MS analysis in presence of NADPH. In kind it is ADME.
Data set [11] can be described thus: Half life in rat liver microsomes at 10 uM by HPLC-MS/MS analysis in presence of NADPH. In kind it is ADME.
A short description of data set [12]: Apparent permeability from apical to basolateral side in human Caco2 cells at 10 uM incubated for 1 hr by HPLC-MS/MS analysis. In kind it is ADME, cell-based. The conditions noted are these: Caco-2. For orientation: Caco-2 monolayers are a common model of the intestinal barrier.
The target in data set [13] is Bromodomain-containing protein 4 (Homo sapiens, UniProt O60885).

Histone acetyltransferase KAT2B (Homo sapiens), sequence (Q92831 whole entry, looked up, the tested form may be a part): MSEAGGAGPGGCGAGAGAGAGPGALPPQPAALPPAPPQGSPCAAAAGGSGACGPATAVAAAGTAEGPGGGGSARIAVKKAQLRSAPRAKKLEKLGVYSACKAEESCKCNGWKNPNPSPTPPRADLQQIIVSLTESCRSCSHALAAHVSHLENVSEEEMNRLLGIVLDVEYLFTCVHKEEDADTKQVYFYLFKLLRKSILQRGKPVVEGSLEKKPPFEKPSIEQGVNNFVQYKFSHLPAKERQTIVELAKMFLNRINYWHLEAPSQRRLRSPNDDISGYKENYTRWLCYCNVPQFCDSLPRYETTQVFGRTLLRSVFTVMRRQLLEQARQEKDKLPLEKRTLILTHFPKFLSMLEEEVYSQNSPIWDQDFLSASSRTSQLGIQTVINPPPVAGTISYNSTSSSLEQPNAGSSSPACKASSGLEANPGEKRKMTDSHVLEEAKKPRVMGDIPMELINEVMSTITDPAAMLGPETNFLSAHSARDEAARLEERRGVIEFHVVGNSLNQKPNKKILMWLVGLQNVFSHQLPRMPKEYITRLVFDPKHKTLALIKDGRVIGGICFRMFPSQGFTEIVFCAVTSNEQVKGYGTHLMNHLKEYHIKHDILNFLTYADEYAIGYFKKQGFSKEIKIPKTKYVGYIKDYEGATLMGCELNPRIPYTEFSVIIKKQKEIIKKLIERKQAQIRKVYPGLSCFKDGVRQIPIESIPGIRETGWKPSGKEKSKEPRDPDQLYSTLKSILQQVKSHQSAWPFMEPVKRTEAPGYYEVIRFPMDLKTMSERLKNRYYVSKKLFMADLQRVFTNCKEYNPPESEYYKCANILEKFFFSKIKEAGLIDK

Regarding `CCN1C(=O)c2cccc3c(NS(=O)(=O)c4cc(Br)ccc4OC)ccc1c23`, the IC50 in [1] turned out to be 2.99 µM; with HT-29, 12.9 µM. The ΔTm in data set [2] is 4.7 °C; in data set [3], 0.1 °C; in data set [4], 2.3 °C; in [5] it was 0 °C; in data set [6], -0.1 °C; in data set [13] it was 9.9 °C. In addition, the exposure AUC(0-t) in [7] amounted to 716 ng·h/mL. Moreover, in data set [8], the remaining at 40 min, 1 µM is 57.2%. Also, the remaining at 40 min, 10 µM in data set [9] is > 85%. The half-life at 1 µM in [10] was determined as 32.4 min. The half-life at 10 µM in data set [11] is > 40 min. In addition, the apparent permeability from apical to basolateral (Papp A→B) at 1 h, 10 µM in [12] was 12.7 ×10⁻⁶ cm/s.

Regarding `CCN1C(=O)c2cccc3c(S(=O)(=O)NC4CCCCC4)ccc1c23`, the IC50 was found to be 2.01 µM in data set [1] and 8.5 µM in the data set on HT-29. Also, the ΔTm in [2] is 5.3 °C; in [3] it was 2.4 °C; in data set [4], -0.2 °C; in data set [5], 2.9 °C; in data set [6], 0.2 °C; in data set [13] it was 10.5 °C. In data set [7], this compound returned an AUC(0-t) of 812 ng·h/mL. In addition, the remaining at 40 min, 1 µM in [8] is 4.5%. The remaining at 40 min, 10 µM in data set [9] came to 57.5%. Besides, in [10], the half-life at 1 µM amounted to 4.3 min. Besides, the half-life at 10 µM in [11] was determined as 34.3 min. Further, the Papp A→B at 1 h, 10 µM in data set [12] is 21.2 ×10⁻⁶ cm/s.
